Laboratory results from ChEMBL document CHEMBL4354846, “1,3-Dipolar Cycloaddition, HPLC Enantioseparation, and Docking Studies of Saccharin/Isoxazole and Saccharin/Isoxazoline Derivatives as Selective Carbonic Anhydrase IX and XII Inhibitors” (J Med Chem, 2020).
Activity calls are given as the source filed them. The calls are words filed in the database; no cut-off is given here.

Columns and labels:
Carbonic anhydrase 9 = Carbonic anhydrase 9 (Homo sapiens, UniProt Q16790); assay: Inhibition of recombinant human carbonic anhydrase 9 incubated for 15 mins prior to testing measured for 10 to 100 secs by phenol red-based stopped-flow CO2 hydration assay
Carbonic anhydrase 1 = Carbonic anhydrase 1 (Homo sapiens, UniProt P00915); assay: Inhibition of recombinant human carbonic anhydrase 1 incubated for 15 mins prior to testing measured for 10 to 100 secs by phenol red-based stopped-flow CO2 hydration assay
Sequence of Carbonic anhydrase 1 (P00915 whole entry): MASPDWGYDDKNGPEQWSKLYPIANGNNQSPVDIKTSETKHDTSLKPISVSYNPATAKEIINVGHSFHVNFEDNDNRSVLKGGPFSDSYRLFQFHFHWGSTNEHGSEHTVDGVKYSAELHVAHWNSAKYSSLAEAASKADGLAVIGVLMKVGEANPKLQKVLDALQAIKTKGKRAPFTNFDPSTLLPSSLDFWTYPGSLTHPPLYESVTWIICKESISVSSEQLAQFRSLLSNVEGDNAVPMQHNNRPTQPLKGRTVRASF

Carbonic anhydrase 2 = Carbonic anhydrase 2 (Homo sapiens, UniProt P00918); assay: Inhibition of recombinant human carbonic anhydrase 2 incubated for 15 mins prior to testing measured for 10 to 100 secs by phenol red-based stopped-flow CO2 hydration assay
Carbonic anhydrase 12 = Carbonic anhydrase 12 (Homo sapiens, UniProt O43570); assay: Inhibition of recombinant human carbonic anhydrase 12 incubated for 15 mins prior to testing measured for 10 to 100 secs by phenol red-based stopped-flow CO2 hydration assay
Sequence of Carbonic anhydrase 12 (O43570 whole entry): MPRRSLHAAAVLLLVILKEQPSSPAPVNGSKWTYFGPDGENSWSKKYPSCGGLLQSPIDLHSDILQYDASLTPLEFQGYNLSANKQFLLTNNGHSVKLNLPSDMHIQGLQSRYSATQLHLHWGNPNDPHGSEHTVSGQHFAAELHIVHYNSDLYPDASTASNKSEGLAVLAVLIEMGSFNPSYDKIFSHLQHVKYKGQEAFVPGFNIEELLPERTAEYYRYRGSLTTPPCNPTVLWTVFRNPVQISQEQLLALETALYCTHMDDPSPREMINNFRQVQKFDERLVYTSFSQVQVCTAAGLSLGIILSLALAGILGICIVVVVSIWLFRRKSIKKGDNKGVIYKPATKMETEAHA

MCF7 [1] = assay: Chemosensitization activity in human MCF7 cells assessed as induction of morphological changes by measuring rounded cells at 100 to 200 uM measured after 72 hrs in presence of doxorubicin under hypoxic condition by phase contrast light microscopic analysis; format: functional, cell-based
Outline: (§1)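 MCF7 seeded 10000/well, grown 24 h, then medium with CoCl2 100 μM for 48 h to induce hypoxia. Cells then given compound (0.05–200 μM, DMSO final 0.2%) with doxorubicin 2.5 μM for 72 h. Imaged by phase contrast light microscopy (×20) for cell shape and detachment, before the MTT step.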

MCF7 [2] = assay: Chemosensitization activity in human MCF7 cells assessed as reduction in cell viability at 0.05 to 200 uM measured after 72 hrs in presence of doxorubicin under hypoxic condition by MTT assay; format: functional, cell-based
Outline: (§2)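 MCF7 in DMEM high glucose with 10% FBS, 37 °C, 5% CO2. Seeded 10000/well for 24 h, then CoCl2 100 μM for 48 h (hypoxia). Treated 72 h with compound 0.05–200 μM plus doxorubicin 2.5 μM, DMSO final 0.2%. MTT 0.5 mg/mL for 5 h at 37 °C, formazan dissolved in DMSO, read at 570 nm. Normalized to DMSO+CoCl2+doxorubicin control. Three experiments; one-way ANOVA with Tukey.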

[3] = Cytotoxicity against HGF cells assessed as reduction in cell viability at 0.05 to 200 uM measured up to 72 hrs by MTT assay; format: cell-based; conditions: human
Outline: (§3)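 Gingival fibroblasts seeded and treated as for LDH: 0.05–200 μM compound, DMSO final 0.2%, read at 24, 48 and 72 h. MTT 0.5 mg/mL for 5 h at 37 °C, formazan dissolved in DMSO, read at 570 nm. Viability normalized to 0.2% DMSO control. One-way ANOVA with Tukey tests.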

[4] = Cytotoxicity against HGF cells assessed as reduction in LDH release at 0.05 to 200 uM measured up to 72 hrs by CytoTox 96 nonradioactive cytotoxicity assay; format: cell-based; conditions: human
Outline: (§4)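 Primary human gingival fibroblasts from healthy donors, in DMEM with 10% FBS at 37 °C, 5% CO2. Treated 24 h after seeding with 0.05–200 μM compound (DMSO final 0.2%). Supernatants collected at 24, 48 and 72 h and spun 450 g for 4 min. LDH measured by a 30-min coupled tetrazolium reaction read at 490 nm, with 690 nm as background. Given as % of lysed-cell positive control.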

MCF7 [5] = assay: Chemosensitization activity in human MCF7 cells assessed as induction of morphological changes by measuring cell detachment at 100 to 200 uM measured after 72 hrs in presence of doxorubicin under hypoxic condition by phase contrast light microscopic analysis; format: functional, cell-based; outline: as §1
[6] = Cytotoxicity against HGF cells assessed as reduction in cell viability at 100 to 200 uM measured after 72 hrs by MTT assay; format: cell-based; conditions: human; outline: as §3
[7] = Cytotoxicity against HGF cells assessed as reduction in LDH release at 0.05 to 200 uM measured after 48 to 72 hrs by CytoTox 96 nonradioactive cytotoxicity assay; format: cell-based; conditions: human; outline: as §4
MCF7 [8] = assay: Chemosensitization activity in human MCF7 cells assessed as reduction in cell viability at 100 to 200 uM measured after 72 hrs in presence of doxorubicin under hypoxic condition by MTT assay; format: functional, cell-based; outline: as §2
[9] = Cytotoxicity against HGF cells assessed as cell viability at 100 to 200 uM measured after 24 to 48 hrs by MTT assay relative to control; format: cell-based; conditions: human, read-out: Activity; outline: as §3
[10] = Cytotoxicity against HGF cells assessed as reduction in LDH release at 0.05 to 200 uM measured after 24 hrs by CytoTox 96 nonradioactive cytotoxicity assay; format: cell-based; conditions: human; outline: as §4
[11] = Cytotoxicity against HGF cells assessed as reduction in cell viability at 0.05 to 50 uM measured after 24 to 48 hrs by MTT assay; format: cell-based; conditions: human, 50 to 200 µM; in the assay text read “50 to 200 uM” for “0.05 to 50 uM”; outline: as §3
[12] = Cytotoxicity against HGF cells assessed as reduction in cell viability at 0.05 to 5 uM measured after 72 hrs by MTT assay; format: cell-based; conditions: human; outline: as §3
MCF7 [13] = assay: Cytotoxicity against human MCF7 cells assessed as reduction in cell viability measured after 72 hrs under hypoxic condition by MTT assay; format: functional, cell-based; conditions: MCF7, 72 h
Outline: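 MCF7 given CoCl2 100 μM for 48 h to induce hypoxia, then doxorubicin alone at 0.05–200 μM for 72 h. Viability read by MTT: 0.5 mg/mL for 5 h at 37 °C, formazan dissolved in DMSO, absorbance at 570 nm, cell-free wells as background.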

Row | Compound | Ki (Carbonic anhydrase 9) | Ki (Carbonic anhydrase 1) | Ki (Carbonic anhydrase 2) | other results
1 | O=C1c2ccccc2S(=O)(=O)N1Cc1cc(-c2cccs2)no1 | 7.5 nM | > 10000 nM | > 10000 nM | 
2 | O=C1c2ccccc2S(=O)(=O)N1C[C@H]1CC(c2cccs2)=NO1 | 26.4 nM | 358 nM | > 10000 nM | 
3 | O=C1c2ccccc2S(=O)(=O)N1C[C@H]1CC(c2ccccc2)=NO1 | 30 nM | > 10000 nM | > 10000 nM | Ki (Carbonic anhydrase 12): 48.9 nM
4 | O=C1c2ccccc2S(=O)(=O)N1C[C@@H]1CC(c2ccccc2)=NO1 | 29.3 nM | > 10000 nM | > 10000 nM | Ki (Carbonic anhydrase 12): 36.5 nM
5 | COc1ccc(C2=NOC(CN3C(=O)c4ccccc4S3(=O)=O)C2)cc1 (configuration not stated) | 139 nM | > 10000 nM |  | Ki (Carbonic anhydrase 12): 8.1 nM
6 | O=C1c2ccccc2S(=O)(=O)N1Cc1cc(-c2ccc([N+](=O)[O-])cc2)no1 |  | > 10000 nM | > 10000 nM | Activity (MCF7 [1]): Active; Activity (MCF7 [2]): inactive; Activity [3]: Non-Toxic; Activity [4]: Non-Toxic; Activity (MCF7 [5]): Active
7 | COc1ccc(-c2cc(CN3C(=O)c4ccccc4S3(=O)=O)on2)cc1 | 22.1 nM | > 10000 nM | > 10000 nM | Activity [6]: Toxic; Activity [7]: Non-Toxic; Activity (MCF7 [8]): Active; viability at up to 200 µM [9]: < 50%; Activity [10]: Toxic; Activity [11]: Toxic; Activity (MCF7 [1]): Active; Activity [12]: Non-Toxic; Activity (MCF7 [5]): Active
8 | O=C1c2ccccc2S(=O)(=O)N1Cc1cc(-c2cccc([N+](=O)[O-])c2)no1 | 230 nM | > 10000 nM | > 10000 nM | 
9 | O=C1c2ccccc2S(=O)(=O)N1CC1CC(c2ccc([N+](=O)[O-])cc2)=NO1 (configuration not stated) | 235 nM | > 10000 nM | > 10000 nM | 
10 | COc1ccccc1C1=NOC(CN2C(=O)c3ccccc3S2(=O)=O)C1 (configuration not stated) | > 10000 nM | > 10000 nM | > 10000 nM | Ki (Carbonic anhydrase 12): 9.4 nM
11 | O=C1c2ccccc2S(=O)(=O)N1CC1CC(c2cccnc2)=NO1 (configuration not stated) | 274 nM | > 10000 nM | > 10000 nM | 
12 | O=C1c2ccccc2S(=O)(=O)N1CC1CC(c2ccccn2)=NO1 (configuration not stated) | 258 nM | > 10000 nM | > 10000 nM | 
13 | O=C1c2ccccc2S(=O)(=O)N1Cc1cc(-c2cccnc2)no1 | 86.2 nM | > 10000 nM | > 10000 nM | 
14 | COc1cccc2c1C(=O)c1c(O)c3c(c(O)c1C2=O)C[C@@](O)(C(=O)CO)C[C@@H]3O[C@H]1C[C@H](N)[C@H](O)[C@H](C)O1 [DOXORUBICIN] |  |  |  | IC50 (MCF7 [13]): 5000 to 50000 nM
15 | O=C1c2ccccc2S(=O)(=O)N1Cc1cc(-c2ccccc2)no1 | 50.9 nM | > 10000 nM | > 10000 nM | 
16 | O=C1c2ccccc2S(=O)(=O)N1Cc1cc(-c2ccccn2)no1 | 245 nM | > 10000 nM | > 10000 nM | 
17 | COc1ccccc1-c1cc(CN2C(=O)c3ccccc3S2(=O)=O)on1 | > 10000 nM | > 10000 nM | > 10000 nM | 
18 | O=C1c2ccccc2S(=O)(=O)N1C[C@@H]1CC(c2cccs2)=NO1 | 2.4 nM | 365 nM | 13.1 nM | 
19 | O=C1c2ccccc2S(=O)(=O)N1CC1CC(c2cccc([N+](=O)[O-])c2)=NO1 (configuration not stated) | 103 nM | > 10000 nM | > 10000 nM | 
20 | COc1cccc(-c2cc(CN3C(=O)c4ccccc4S3(=O)=O)on2)c1 | 247 nM | > 10000 nM | > 10000 nM | 
21 | COc1cccc(C2=NOC(CN3C(=O)c4ccccc4S3(=O)=O)C2)c1 (configuration not stated) | > 10000 nM | > 10000 nM | > 10000 nM | 
